# Experimental data published in publication PMC8268672 (Bioorganic Chemistry, 2021).
# Read-outs that look alike come from different tables or passages of the source.
# Columns and labels:
# [1] = tested on: Escherichia coli (ATCC 8739); experiment: MIC, broth microdilution; format: cell-based; conditions: ATCC8739, read-out: Minimum inhibitory concentration (MIC), EC
# In short: (§1)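 Broth microdilution per CLSI in Mueller-Hinton broth, using two-fold serial dilutions of test compound and reference drugs from 512 to 0.25. Bacterial broth cultures were grown 2-6 h to 0.5 McFarland turbidity, then diluted with sterile solution to the final inoculum. MIC is reported in µg/mL.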
# [2] = tested on: Pseudomonas aeruginosa (MCCB 0035); experiment: MIC, broth microdilution; format: cell-based; conditions: read-out: Minimum inhibitory concentration (MIC), PA
# In short: as §1
# [3] = tested on: Klebsiella aerogenes (NCIM-2098); experiment: MIC, broth microdilution; format: cell-based; conditions: NCIM2098, read-out: Minimum inhibitory concentration (MIC), KA
# In short: (§2)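 Antibacterial MICs by CLSI broth microdilution in Mueller-Hinton broth. Test compounds and standard drugs are serially diluted two-fold from 512 to 0.25. The bacterial broth culture is grown 2-6 h to a 0.5 McFarland turbidity, then adjusted with sterile solution to the final inoculum.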
# [4] = tested on: Staphylococcus aureus (ATCC 29213); experiment: MIC, broth microdilution; format: cell-based; conditions: ATCC29213, read-out: Minimum inhibitory concentration (MIC), SA
# In short: as §2
# [5] = tested on: Bacillus cereus (NCIM-2458); experiment: MIC, broth microdilution; format: cell-based; conditions: NCIM2458, read-out: Minimum inhibitory concentration (MIC), BC
# In short: as §1
# [6] = tested on: Aspergillus niger (NCIM 2191); experiment: MIC, broth microdilution; format: cell-based; conditions: NCIM2191, read-out: Minimum inhibitory concentration (MIC), AN
# In short: (§3)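 Antifungal MICs by CLSI broth microdilution in Sabouraud liquid medium. Test compounds and standard drugs are serially diluted two-fold from 512 to 0.25. The fungal broth culture is grown 24 h at 35 °C to a 0.5 McFarland turbidity, then adjusted with sterile solution to the final inoculum.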
# [7] = tested on: Candida albicans (NCIM 2087); experiment: MIC, broth microdilution; format: cell-based; conditions: NCIM2087, read-out: Minimum inhibitory concentration (MIC), CA
# In short: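 CLSI broth microdilution in Sabouraud liquid medium, with test compound two-fold serially diluted from 512 to 0.25. Fungal broth culture grown 24 h at 35 °C to 0.5 McFarland turbidity, then adjusted with sterile solution to a final […] inoculum. MIC expressed in µg/mL.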
# [8] = tested on: Aspergillus fumigatus (NCIM 2081); experiment: MIC, broth microdilution; format: cell-based; conditions: NCIM2081, read-out: Minimum inhibitory concentration (MIC), AF
# In short: as §3
# [9] = tested on: Cryptococcus neoformans (ATCC 9011); experiment: MIC, broth microdilution; format: cell-based; conditions: ATCC9011, read-out: Minimum inhibitory concentration (MIC), CN
# In short: as §3
# [10] = tested on: Escherichia coli (ATCC 8739); experiment: Agar disk diffusion, inhibition zone; format: cell-based; conditions: 100 µg/8 mm disc, triplicate, mean ± SD
# In short: (§4)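 Agar disk diffusion on Mueller-Hinton agar plates seeded with a standard bacterial suspension. Test compound stock in DMSO, diluted with distilled water; 8 mm sterile filter-paper discs soaked in the solution. Ampicillin was the reference. Plates incubated at 35 °C for 24 h, in triplicate. Read-out is the average inhibition-zone diameter (mm) around each disc.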
# [11] = tested on: Pseudomonas aeruginosa (MCCB 0035); experiment: Agar disk diffusion, inhibition zone; format: cell-based; conditions: 100 µg/8 mm disc, triplicate, mean ± SD
# [12] = tested on: Salmonella typhimurium (NCIM-2501); experiment: Agar disk diffusion, inhibition zone; format: cell-based; conditions: 100 µg/8 mm disc, triplicate, mean ± SD
# [13] = tested on: Klebsiella aerogenes (NCIM-2098); experiment: Agar disk diffusion, inhibition zone; format: cell-based; conditions: 100 µg/8 mm disc, triplicate, mean ± SD
# [14] = tested on: Staphylococcus aureus (ATCC 29213); experiment: Agar disk diffusion, inhibition zone; format: cell-based; conditions: 100 µg/8 mm disc, triplicate, mean ± SD
# In short: as §4
# [15] = tested on: Bacillus cereus (NCIM-2458); experiment: Agar disk diffusion, inhibition zone; format: cell-based; conditions: 100 µg/8 mm disc, triplicate, mean ± SD
# [16] = tested on: Lactobacillus casei (NCIM-2651); experiment: Agar disk diffusion, inhibition zone; format: cell-based; conditions: 100 µg/8 mm disc, triplicate, mean ± SD
# [17] = tested on: Streptococcus pneumonia (ATCC 49619); experiment: Agar disk diffusion, inhibition zone; format: cell-based; conditions: 100 µg/8 mm disc, triplicate, mean ± SD
# [18] = tested on: Aspergillus niger (NCIM 2191); experiment: Agar disk diffusion, inhibition zone; format: cell-based; conditions: 100 µg/8 mm disc, triplicate, mean ± SD
# In short: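 For the fungal strain, discs soaked in test compound solution (DMSO stock diluted with distilled water) sat on seeded Mueller-Hinton agar. Clotrimazole was the reference. Incubation ran 48 h at 35 °C, in triplicate. Zone of growth inhibition recorded in mm as the mean diameter around each disc.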
# [19] = tested on: Candida albicans (NCIM 2087); experiment: Agar disk diffusion, inhibition zone; format: cell-based; conditions: 100 µg/8 mm disc, triplicate, mean ± SD
# [20] = tested on: Aspergillus fumigatus (NCIM 2081); experiment: Agar disk diffusion, inhibition zone; format: cell-based; conditions: 100 µg/8 mm disc, triplicate, mean ± SD
# [21] = tested on: Cryptococcus neoformans (ATCC 9011); experiment: Agar disk diffusion, inhibition zone; format: cell-based; conditions: 100 µg/8 mm disc, triplicate, mean ± SD
# Vaccinia virus = experiment: microbe, parasite or virus in culture; format: cell-based; conditions: Orthopoxvirus vaccinia, HEL, read-out: Antiviral EC50, Vaccinia virus
# Adeno virus-2 = experiment: CPE reduction assay in HEL cells; format: cell-based; conditions: read-out: Antiviral EC50, Adeno virus-2
# Human Coronavirus (229E) = experiment: CPE reduction assay in HEL cells; format: cell-based; conditions: read-out: Antiviral EC50, Human Coronavirus (229E)
# Para-influenza-3 virus = experiment: CPE reduction assay in Vero cells; format: cell-based, Parainfluenza-3 virus; conditions: Vero, read-out: Antiviral EC50, Para-influenza-3 virus
# Reovirus-1 = experiment: CPE reduction assay in Vero cells; format: cell-based; conditions: read-out: Antiviral EC50, Reovirus-1
# Sindbis virus = experiment: CPE reduction assay in Vero cells; format: cell-based; conditions: read-out: Antiviral EC50, Sindbis virus
# Coxsackie virus B4 = experiment: CPE reduction assay in Vero cells; format: cell-based; conditions: Enterovirus B, read-out: Antiviral EC50, Coxsackie virus B4
# Punta Toro virus = experiment: CPE reduction assay in Vero cells; format: cell-based; conditions: read-out: Antiviral EC50, Punta Toro virus
# Yellow Fever virus = experiment: microbe, parasite or virus in culture; format: cell-based; conditions: Yellow fever virus, Vero, read-out: Antiviral EC50, Yellow Fever virus
# [22] = tested on: Influenza A/H1N1 A/Ned/378/05; experiment: CPE reduction assay in MDCK cells; format: cell-based; conditions: Influenza A virus
# [23] = tested on: Influenza A/H3N2 A/HK/7/87; experiment: CPE reduction assay in MDCK cells; format: cell-based; conditions: Influenza A virus
# Influenza B B/Ned/537/05 = experiment: CPE reduction assay in MDCK cells; format: cell-based; conditions: Influenza B virus, read-out: Antiviral EC50, Influenza B B/Ned/537/05, MTS
# [24] = tested on: Human embryonic lung (HEL) cells; conditions: HEL cell cultures; microscopically detectable alteration of normal cell morphology
# Vero cells = conditions: Vero cell cultures; microscopically detectable alteration of normal cell morphology
# [25] = tested on: Madin Darby canine kidney (MDCK) cells; conditions: dog
# MT4 cells = conditions: MT4 cell cultures; colorimetric MTT cell viability assay
# [26] = read-out: Antiviral EC50, Influenza A/H1N1 A/Ned/378/05, MTS
# [27] = read-out: Antiviral EC50, Influenza A/H1N1 A/Ned/378/05, visual CPE score
# [28] = read-out: Antiviral EC50, Influenza A/H3N2 A/HK/7/87, MTS
# [29] = read-out: Antiviral EC50, Influenza A/H3N2 A/HK/7/87, visual CPE score
Structure (SMILES),MIC [1],MIC [2],MIC [3],MIC [4],MIC [5],MIC [6],MIC [7],MIC [8],MIC [9],"Diameter of growth inhibition zone, EC [10]","Diameter of growth inhibition zone, PA [11]","Diameter of growth inhibition zone, ST [12]","Diameter of growth inhibition zone, KA [13]","Diameter of growth inhibition zone, SA [14]","Diameter of growth inhibition zone, BC [15]","Diameter of growth inhibition zone, LC [16]","Diameter of growth inhibition zone, SP [17]","Diameter of growth inhibition zone, AN [18]","Diameter of growth inhibition zone, CA [19]","Diameter of growth inhibition zone, AF [20]",also measured
"Cc1ccc(S(=O)(=O)N2C(=O)CSC2c2ccccc2Cl)cc1 (stereo not drawn) [5e, 2-(2-Chlorophenyl)-3-[(4-methylphenyl)sulfonyl]-1,3-thiazolidin-4-one]",16 µg/mL,32 µg/mL,32 µg/mL,64 µg/mL,64 µg/mL,32 µg/mL,32 µg/mL,64 µg/mL,16 µg/mL,19 ± 0.69 mm,18 ± 0.55 mm,10 ± 0.72 mm,12 ± 0.5 mm,17 ± 3.6 mm,10 ± 0.7 mm,14 ± 0.3 mm,10 ± 1.32 mm,10.2 ± 0.9 mm,10.8 ± 1.5 mm,9.6 ± 1.2 mm,"Diameter of growth inhibition zone, CN [21]: 12 ± 0.9 mm; EC50 (Vaccinia virus): > 100 µM; EC50 (Adeno virus-2): > 100 µM; EC50 (Human Coronavirus (229E)): > 100 µM; EC50 (Para-influenza-3 virus): > 100 µM; EC50 (Reovirus-1): > 100 µM; EC50 (Sindbis virus): > 100 µM; EC50 (Coxsackie virus B4): > 100 µM; EC50 (Punta Toro virus): > 100 µM; EC50 (Yellow Fever virus): > 100 µM; EC50 [22, 26]: > 100 µM; EC50 [22, 27]: > 100 µM; EC50 [23, 28]: > 100 µM; EC50 [23, 29]: > 100 µM; EC50 (Influenza B B/Ned/537/05): > 100 µM; Minimum cytotoxic conc. [24]: >100 µM; Minimum cytotoxic conc. (Vero cells): >100 µM; Cytotoxicity, Minimum cytotoxic conc. [25]: >100 µM; Minimum cytotoxic conc. (MT4 cells): >125 µM"
"Cc1ccc(S(=O)(=O)N2C(=O)CSC2c2cccc([N+](=O)[O-])c2)cc1 (stereo not drawn) [5p, 3-[(4-Methylphenyl)sulfonyl]-2-(3-nitrophenyl)-1,3-thiazolidin-4-one]",32 µg/mL,64 µg/mL,16 µg/mL,32 µg/mL,64 µg/mL,8 µg/mL,4 µg/mL,8 µg/mL,2 µg/mL,16 ± 0.69 mm,14 ± 1.1 mm,12 ± 0.1 mm,14 ± 0.75 mm,16 ± 0.9 mm,10 ± 0.4 mm,12 ± 1.56 mm,08 ± 0.87 mm,20 ± 0.9 mm,22 ± 1.2 mm,20 ± 1.1 mm,"Diameter of growth inhibition zone, CN [21]: 19 ± 1.0 mm; EC50 (Vaccinia virus): > 100 µM; EC50 (Adeno virus-2): > 100 µM; EC50 (Human Coronavirus (229E)): > 100 µM; EC50 (Para-influenza-3 virus): > 100 µM; EC50 (Reovirus-1): > 100 µM; EC50 (Sindbis virus): > 100 µM; EC50 (Coxsackie virus B4): > 100 µM; EC50 (Punta Toro virus): > 100 µM; EC50 (Yellow Fever virus): > 100 µM; EC50 [22, 26]: > 100 µM; EC50 [22, 27]: > 100 µM; EC50 [23, 28]: > 100 µM; EC50 [23, 29]: > 100 µM; EC50 (Influenza B B/Ned/537/05): > 100 µM; Minimum cytotoxic conc. [24]: >100 µM; Minimum cytotoxic conc. (Vero cells): >100 µM; Cytotoxicity, Minimum cytotoxic conc. [25]: >100 µM; Minimum cytotoxic conc. (MT4 cells): >125 µM"
